Calls of active or inactive are those of the source. No cut-off for these calls is given here.
Columns and labels:
[1] = Stability in human liver microsomes assessed as parent compound remaining at 1 uM measured after 30 mins by LC-MS/MS analysis; type: ADME, Microsome; details: read-out: Stability
Method in brief: (§1)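 Liver microsome stability run by a contract lab using standard protocols. Parent compound remaining measured after 30 min incubation.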

[2] = Stability in rat liver microsomes assessed as parent compound remaining at 1 uM measured after 30 mins by LC-MS/MS analysis; type: ADME, Microsome; details: read-out: Stability; method in brief: as §1
[3] = Inhibition of recombinant human His6-tagged PDE4D7 UCR1 S129D mutant expressed in baculovirus infected Sf9 insect cells using cAMP as substrate preincubated for 5 to 10 mins followed by substrate addition and measured for 10 mins in presence of BSA by yeast myokinase/pyruvate kinase/lactate dehydrogenase-coupled fluorescence assay
[4] = Inhibition of recombinant human His6-tagged PDE4D7 UCR1 S129D mutant expressed in baculovirus infected Sf9 insect cells using cAMP as substrate preincubated for 5 to 10 mins followed by substrate addition and measured for 10 mins by yeast myokinase/pyruvate kinase/lactate dehydrogenase-coupled fluorescence assay relative to control
[5] = Inhibition of recombinant human His6-tagged PDE4D3 UCR1 S54D mutant expressed in baculovirus infected Sf9 insect cells using cAMP as substrate preincubated for 5 to 10 mins followed by substrate addition and measured for 10 mins by yeast myokinase/pyruvate kinase/lactate dehydrogenase-coupled fluorescence assay relative to control
[6] = biological target: Voltage-gated inwardly rectifying potassium channel KCNH2 (Homo sapiens, UniProt Q12809); assay: Inhibition of human ERG
[7] = Half life in C57Bl6 mouse; type: ADME; details: in vivo
[8] = Ratio of drug level in C57Bl6 mouse brain to plasma; type: ADME
[9] = Inhibition of recombinant human His6-tagged PDE4D UCR2 deletion mutant catalytic domain expressed in baculovirus infected Sf9 insect cells using cAMP as substrate preincubated for 5 to 10 mins followed by substrate addition and measured for 10 mins by yeast myokinase/pyruvate kinase/lactate dehydrogenase-coupled fluorescence assay relative to control
[10] = Oral bioavailability in rat; type: ADME, organism-based; details: in vivo
[11] = Toxicity in rat assessed as pulmonary effect up to 60 mg/kg, po; type: organism-based; details: in vivo
[12] = Toxicity in rat assessed as inappetence at 100 mg/kg, po; type: organism-based; details: in vivo
[13] = Toxicity in dog assessed as weight loss at 100 mg/kg, po; type: organism-based, Canis lupus familiaris; details: in vivo
[14] = Vascular toxicity in dog measured for 90 days; design: species or system Canis lupus familiaris; details: in vivo, 2160 h
Mustela putorius furo = assay: Induction of emesis in ferret up to 30 mg/kg, po; type: organism-based; details: in vivo
[15] = biological target: T1, 3',5'-cyclic-AMP phosphodiesterase 4B (Homo sapiens, UniProt Q07343); assay: Inhibition of recombinant N-terminal GST-tagged full length human PDE4B1 expressed in baculovirus infected Sf9 cells using FAM-cAMP as substrate incubated for 60 mins by fluorescence assay; details: sf9, 1 h
[16] = biological target: Dual specificity calcium/calmodulin-dependent 3',5'-cyclic nucleotide phosphodiesterase 1A (Homo sapiens, UniProt P54750); assay: Inhibition of recombinant human full length N-terminal GST-tagged PDE1A5 expressed in baculovirus infected Sf9 insect cells using FAM-cAMP as substrate measured after 1 hr by fluorescence assay; details: sf9, 1 h
[17] = biological target: Dual specificity calcium/calmodulin-dependent 3',5'-cyclic nucleotide phosphodiesterase 1B (Homo sapiens, UniProt Q01064); assay: Inhibition of recombinant human full length N-terminal GST-tagged PDE1B expressed in baculovirus infected Sf9 insect cells using FAM-cAMP as substrate measured after 1 hr by fluorescence assay; details: sf9, 1 h
[18] = biological target: Dual specificity calcium/calmodulin-dependent 3',5'-cyclic nucleotide phosphodiesterase 1C (Homo sapiens, UniProt Q14123); assay: Inhibition of recombinant human N-terminal GST-tagged PDE1C (2 to 634 residues) expressed in baculovirus infected Sf9 insect cells using FAM-cAMP as substrate measured after 1 hr by fluorescence assay; details: sf9, 1 h
[19] = biological target: cGMP-dependent 3',5'-cyclic phosphodiesterase (Homo sapiens, UniProt O00408); assay: Inhibition of recombinant human full length N-terminal thrombin cleavage site-fused/GST-tagged PDE2A expressed in baculovirus infected Sf9 insect cells using FAM-cAMP as substrate measured after 60 mins by fluorescence assay; details: sf9, 1 h
[20] = biological target: cGMP-inhibited 3',5'-cyclic phosphodiesterase 3A (Homo sapiens, UniProt Q14432); assay: Inhibition of recombinant human N-terminal His/GST-tagged PDE3A (669 to 1141 residues) expressed in baculovirus infected Sf9 insect cells using cAMP as substrate
[21] = Inhibition of recombinant N-terminal GST-tagged full length human PDE4A1A expressed in baculovirus infected Sf9 cells using FAM-cAMP as substrate incubated for 60 mins by fluorescence assay; details: sf9, 1 h
[22] = biological target: T1, 3',5'-cyclic-AMP phosphodiesterase 4B; assay: Inhibition of recombinant N-terminal GST-tagged/C-terminal His-tagged full length human PDE4B2 expressed in baculovirus infected Sf9 cells using FAM-cAMP as substrate incubated for 60 mins by fluorescence assay; details: sf9, 1 h
[23] = biological target: T2, 3',5'-cyclic-AMP phosphodiesterase 4D (Homo sapiens, UniProt Q08499); assay: Inhibition of recombinant human N-terminal GST-tagged PDE4D2 (2 to 507 residues) expressed in baculovirus infected Sf9 cells using FAM-cAMP as substrate incubated for 60 mins by fluorescence assay; details: sf9, 1 h
[24] = biological target: T2, 3',5'-cyclic-AMP phosphodiesterase 4D; assay: Inhibition of recombinant human full length N-terminal GST-tagged PDE4D3 expressed in baculovirus infected Sf9 cells using FAM-cAMP as substrate incubated for 60 mins by fluorescence assay; details: sf9, 1 h
[25] = biological target: cGMP-specific 3',5'-cyclic phosphodiesterase (Homo sapiens, UniProt O76074); assay: Inhibition of recombinant human N-terminal GST-tagged PDE5A1 expressed in baculovirus infected Sf9 cells using FAM-cGMP as substrate incubated for 60 mins by fluorescence assay; details: sf9, 1 h
[26] = biological target: Cone cGMP-specific 3',5'-cyclic phosphodiesterase subunit alpha' (Homo sapiens, UniProt P51160); assay: Inhibition of recombinant human N-terminal GST-tagged PDE6C expressed in baculovirus infected Sf9 cells using FAM-cGMP as substrate incubated for 60 mins by fluorescence assay; details: sf9, 1 h
[27] = biological target: High affinity 3',5'-cyclic-AMP phosphodiesterase 7A (Homo sapiens, UniProt Q13946); assay: Inhibition of recombinant human N-terminal GST-tagged PDE7A2 (122 to end residues) expressed in baculovirus infected Sf9 cells using FAM-cAMP as substrate incubated for 60 mins by fluorescence assay; details: sf9, 1 h
[28] = biological target: 3',5'-cyclic-AMP phosphodiesterase 7B (Homo sapiens, UniProt Q9NP56); assay: Inhibition of recombinant human N-terminal GST-tagged/C-terminal His-tagged PDE7B (109 to end residues) expressed in baculovirus infected Sf9 cells using FAM-cAMP as substrate incubated for 60 mins by fluorescence assay; details: sf9, 1 h
[29] = Cmax in ICR mouse at 30 mg/kg, po; details: in vivo

T2 sequence (Q08499 whole entry, the tested form may be a part): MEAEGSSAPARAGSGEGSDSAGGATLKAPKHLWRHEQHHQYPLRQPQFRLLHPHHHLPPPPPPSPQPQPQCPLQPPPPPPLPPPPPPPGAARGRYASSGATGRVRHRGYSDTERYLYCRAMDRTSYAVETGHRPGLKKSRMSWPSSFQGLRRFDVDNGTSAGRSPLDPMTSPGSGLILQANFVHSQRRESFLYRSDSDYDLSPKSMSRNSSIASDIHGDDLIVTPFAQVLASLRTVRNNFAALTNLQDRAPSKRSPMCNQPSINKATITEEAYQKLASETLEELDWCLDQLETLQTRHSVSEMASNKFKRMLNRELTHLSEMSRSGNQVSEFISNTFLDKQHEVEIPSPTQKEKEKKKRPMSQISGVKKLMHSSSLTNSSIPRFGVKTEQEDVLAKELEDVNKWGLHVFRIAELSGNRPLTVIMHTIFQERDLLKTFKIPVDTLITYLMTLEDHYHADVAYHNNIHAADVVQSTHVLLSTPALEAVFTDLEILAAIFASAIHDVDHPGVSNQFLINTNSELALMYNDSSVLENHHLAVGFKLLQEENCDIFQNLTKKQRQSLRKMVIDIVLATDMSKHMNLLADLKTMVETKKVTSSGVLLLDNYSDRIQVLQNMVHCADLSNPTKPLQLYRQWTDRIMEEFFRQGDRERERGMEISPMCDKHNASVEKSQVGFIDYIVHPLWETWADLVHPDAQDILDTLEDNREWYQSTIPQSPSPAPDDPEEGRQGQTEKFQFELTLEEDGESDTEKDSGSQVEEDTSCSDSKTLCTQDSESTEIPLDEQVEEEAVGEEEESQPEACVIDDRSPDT
T1 sequence (Q07343 whole entry): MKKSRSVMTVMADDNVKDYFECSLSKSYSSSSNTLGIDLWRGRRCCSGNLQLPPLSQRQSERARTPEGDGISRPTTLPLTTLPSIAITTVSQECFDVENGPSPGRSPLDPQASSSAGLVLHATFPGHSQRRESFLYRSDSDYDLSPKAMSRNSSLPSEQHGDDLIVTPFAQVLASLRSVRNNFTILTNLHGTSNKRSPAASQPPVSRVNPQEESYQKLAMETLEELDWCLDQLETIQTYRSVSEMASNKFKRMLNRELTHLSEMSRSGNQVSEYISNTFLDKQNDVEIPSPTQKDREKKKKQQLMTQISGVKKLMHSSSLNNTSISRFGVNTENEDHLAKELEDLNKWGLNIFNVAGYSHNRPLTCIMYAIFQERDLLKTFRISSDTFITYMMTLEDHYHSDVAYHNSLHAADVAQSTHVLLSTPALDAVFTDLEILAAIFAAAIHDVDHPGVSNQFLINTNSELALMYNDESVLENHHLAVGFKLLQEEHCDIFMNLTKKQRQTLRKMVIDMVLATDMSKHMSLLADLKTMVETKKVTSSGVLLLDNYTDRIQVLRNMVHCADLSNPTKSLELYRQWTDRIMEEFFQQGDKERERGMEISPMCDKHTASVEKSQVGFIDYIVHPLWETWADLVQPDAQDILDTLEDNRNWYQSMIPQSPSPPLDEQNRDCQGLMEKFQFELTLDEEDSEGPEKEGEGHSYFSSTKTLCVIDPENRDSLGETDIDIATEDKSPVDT
Sequence of Dual specificity calcium/calmodulin-dependent 3',5'-cyclic nucleotide phosphodiesterase 1A (P54750 whole entry): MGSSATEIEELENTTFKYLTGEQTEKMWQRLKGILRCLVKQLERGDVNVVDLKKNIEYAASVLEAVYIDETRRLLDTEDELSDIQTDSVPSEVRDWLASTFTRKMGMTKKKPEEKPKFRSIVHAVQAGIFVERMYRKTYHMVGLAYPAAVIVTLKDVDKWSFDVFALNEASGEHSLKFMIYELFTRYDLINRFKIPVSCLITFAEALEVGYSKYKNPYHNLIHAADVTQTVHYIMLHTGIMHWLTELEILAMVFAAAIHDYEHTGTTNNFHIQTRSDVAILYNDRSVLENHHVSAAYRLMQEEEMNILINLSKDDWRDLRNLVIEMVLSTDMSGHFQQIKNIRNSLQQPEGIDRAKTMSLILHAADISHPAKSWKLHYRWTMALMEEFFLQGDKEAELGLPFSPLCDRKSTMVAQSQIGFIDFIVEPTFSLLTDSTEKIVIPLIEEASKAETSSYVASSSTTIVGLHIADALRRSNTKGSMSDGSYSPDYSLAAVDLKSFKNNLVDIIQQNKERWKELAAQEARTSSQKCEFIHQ
Sequence of Cone cGMP-specific 3',5'-cyclic phosphodiesterase subunit alpha' (P51160 whole entry): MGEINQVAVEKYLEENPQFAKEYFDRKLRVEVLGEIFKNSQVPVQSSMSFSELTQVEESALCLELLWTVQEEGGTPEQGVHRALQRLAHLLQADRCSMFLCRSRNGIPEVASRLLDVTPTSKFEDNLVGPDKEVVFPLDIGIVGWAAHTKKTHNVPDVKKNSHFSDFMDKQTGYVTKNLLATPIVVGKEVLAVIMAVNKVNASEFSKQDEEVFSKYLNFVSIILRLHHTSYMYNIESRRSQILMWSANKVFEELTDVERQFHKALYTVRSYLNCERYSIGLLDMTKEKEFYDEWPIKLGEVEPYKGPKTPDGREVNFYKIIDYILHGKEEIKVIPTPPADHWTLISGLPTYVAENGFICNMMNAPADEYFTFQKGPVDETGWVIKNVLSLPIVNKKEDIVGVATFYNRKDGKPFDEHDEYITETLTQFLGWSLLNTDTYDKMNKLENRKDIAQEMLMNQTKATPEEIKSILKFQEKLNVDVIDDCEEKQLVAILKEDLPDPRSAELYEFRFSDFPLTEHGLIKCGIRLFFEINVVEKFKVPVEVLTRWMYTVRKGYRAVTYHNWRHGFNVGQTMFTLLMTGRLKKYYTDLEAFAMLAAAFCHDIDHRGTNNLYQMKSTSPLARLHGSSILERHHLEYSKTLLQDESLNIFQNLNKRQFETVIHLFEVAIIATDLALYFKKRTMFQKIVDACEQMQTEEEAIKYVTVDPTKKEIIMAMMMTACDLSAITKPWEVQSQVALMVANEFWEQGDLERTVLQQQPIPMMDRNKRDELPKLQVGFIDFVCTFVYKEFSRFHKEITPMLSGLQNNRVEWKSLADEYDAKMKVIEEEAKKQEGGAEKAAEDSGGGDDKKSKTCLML
Sequence of cGMP-dependent 3',5'-cyclic phosphodiesterase (O00408 whole entry, the tested form may be a part): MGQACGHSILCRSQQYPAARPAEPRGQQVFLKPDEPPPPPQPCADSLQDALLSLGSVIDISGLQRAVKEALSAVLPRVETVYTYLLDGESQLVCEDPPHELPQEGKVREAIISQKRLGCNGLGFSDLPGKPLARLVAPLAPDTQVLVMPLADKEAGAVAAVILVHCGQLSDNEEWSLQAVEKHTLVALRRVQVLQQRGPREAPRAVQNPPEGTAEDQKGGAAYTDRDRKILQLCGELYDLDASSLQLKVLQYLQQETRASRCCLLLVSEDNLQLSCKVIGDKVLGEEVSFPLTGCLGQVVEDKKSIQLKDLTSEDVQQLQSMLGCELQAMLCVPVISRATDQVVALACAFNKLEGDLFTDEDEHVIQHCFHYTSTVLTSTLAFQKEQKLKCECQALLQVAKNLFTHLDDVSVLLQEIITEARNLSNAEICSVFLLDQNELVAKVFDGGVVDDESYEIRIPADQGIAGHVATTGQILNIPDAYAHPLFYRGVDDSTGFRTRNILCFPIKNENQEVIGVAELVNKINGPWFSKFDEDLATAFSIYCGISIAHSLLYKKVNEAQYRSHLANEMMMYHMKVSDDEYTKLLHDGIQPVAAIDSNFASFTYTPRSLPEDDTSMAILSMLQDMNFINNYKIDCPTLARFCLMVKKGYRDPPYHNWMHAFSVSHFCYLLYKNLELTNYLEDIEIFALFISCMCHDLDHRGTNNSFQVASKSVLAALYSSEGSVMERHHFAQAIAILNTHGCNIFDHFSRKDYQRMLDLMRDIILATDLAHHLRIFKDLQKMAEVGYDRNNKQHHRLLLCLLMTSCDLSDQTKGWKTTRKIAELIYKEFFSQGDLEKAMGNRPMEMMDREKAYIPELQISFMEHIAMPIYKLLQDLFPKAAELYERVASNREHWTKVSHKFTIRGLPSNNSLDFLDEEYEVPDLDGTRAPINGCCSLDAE
Sequence of High affinity 3',5'-cyclic-AMP phosphodiesterase 7A (Q13946 whole entry): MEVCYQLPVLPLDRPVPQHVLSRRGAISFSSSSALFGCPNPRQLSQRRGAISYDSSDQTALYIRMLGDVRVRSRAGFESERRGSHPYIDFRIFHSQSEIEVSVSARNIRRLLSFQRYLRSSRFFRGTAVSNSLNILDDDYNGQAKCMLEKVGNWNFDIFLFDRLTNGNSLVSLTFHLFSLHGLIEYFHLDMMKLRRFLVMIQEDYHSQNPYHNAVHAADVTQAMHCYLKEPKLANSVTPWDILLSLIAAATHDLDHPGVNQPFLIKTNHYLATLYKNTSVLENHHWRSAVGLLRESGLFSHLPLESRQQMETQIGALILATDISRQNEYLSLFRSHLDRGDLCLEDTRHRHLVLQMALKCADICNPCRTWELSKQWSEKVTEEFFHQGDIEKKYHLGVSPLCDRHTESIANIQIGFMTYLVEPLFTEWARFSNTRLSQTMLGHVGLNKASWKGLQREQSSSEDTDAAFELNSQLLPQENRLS
Sequence of 3',5'-cyclic-AMP phosphodiesterase 7B (Q9NP56 whole entry): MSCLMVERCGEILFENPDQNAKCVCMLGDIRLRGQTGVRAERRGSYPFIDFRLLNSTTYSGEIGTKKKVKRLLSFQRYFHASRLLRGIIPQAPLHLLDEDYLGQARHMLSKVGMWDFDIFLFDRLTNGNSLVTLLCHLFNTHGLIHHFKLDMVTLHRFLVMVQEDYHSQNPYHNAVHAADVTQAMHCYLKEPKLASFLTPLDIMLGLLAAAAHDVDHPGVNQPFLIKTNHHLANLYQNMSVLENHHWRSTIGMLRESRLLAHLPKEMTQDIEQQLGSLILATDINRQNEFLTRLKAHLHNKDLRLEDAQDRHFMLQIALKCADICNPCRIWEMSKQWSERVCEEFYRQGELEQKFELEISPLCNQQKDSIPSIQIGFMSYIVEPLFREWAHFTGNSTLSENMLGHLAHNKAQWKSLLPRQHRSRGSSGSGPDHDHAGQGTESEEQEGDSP

## O=C(O)Cc1ccc(Cc2cc(-c3cccc(Cl)c3)nc(C(F)(F)F)c2)cc1 [ZATOLMILAST]
[1]
  remaining at 0.5 h, 1 µM: 88 to 100%
[2]
  remaining at 0.5 h, 1 µM: 88 to 100%
[3]
  inhibition: Active
[4]
  Imax: 90.2%
[5]
  Imax: 89%
[6]
  IC50: > 10 µM
[7]
  half-life: 10 to 12 h
[8]
  BPR: 0.45
[9]
  inhibition: inactive
[10]
  bioavailability: 80 to 100%
[11]
  Activity: Non-Toxic
[12]
  Activity: Toxic
[13]
  Activity: Toxic
[14]
  Activity: Non-Toxic
Mustela putorius furo
  Activity: Non-Toxic
[15]
  inhibition (INH): Not Active
[16]
  inhibition (INH): Not Active
[17]
  inhibition (INH): Not Active
[18]
  inhibition (INH): Not Active
[19]
  inhibition (INH): Not Active
[20]
  inhibition (INH): Not Active
[21]
  inhibition (INH): Not Active
[22]
  inhibition (INH): Not Active
[23]
  inhibition (INH): Not Active
[24]
  inhibition (INH): Not Active
[25]
  inhibition (INH): Not Active
[26]
  inhibition (INH): Not Active
[27]
  inhibition (INH): Not Active
[28]
  inhibition (INH): Not Active
[29]
  Cmax: 11475 ng/mL
